# Laboratory results reported in BindingDB's records for doi:10.1016/j.ejmech.2020.112062 (Mansoura University, 2020).
# Target: Transcription factor p65 (Human, UniProt Q04206)
# Experiment: Inhibition of NFkappaB p65 in human RPMI-8226 cells incubated for 2 hrs by ELISA
# Outline: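 Target levels measured by ELISA kits in RPMI-8226 cells. Cells were seeded and grown 24 h at 37 °C, then exposed 72 h to a semi-log series of concentrations. Sample was incubated 2 h at 37 °C, followed by detection reagents A and B (1 h each), TMB substrate and stop solution, with OD read at 450 nm. IC50 was taken from sigmoidal dose-response nonlinear regression of % activity.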
# Sequence of Transcription factor p65 (Q04206 whole entry): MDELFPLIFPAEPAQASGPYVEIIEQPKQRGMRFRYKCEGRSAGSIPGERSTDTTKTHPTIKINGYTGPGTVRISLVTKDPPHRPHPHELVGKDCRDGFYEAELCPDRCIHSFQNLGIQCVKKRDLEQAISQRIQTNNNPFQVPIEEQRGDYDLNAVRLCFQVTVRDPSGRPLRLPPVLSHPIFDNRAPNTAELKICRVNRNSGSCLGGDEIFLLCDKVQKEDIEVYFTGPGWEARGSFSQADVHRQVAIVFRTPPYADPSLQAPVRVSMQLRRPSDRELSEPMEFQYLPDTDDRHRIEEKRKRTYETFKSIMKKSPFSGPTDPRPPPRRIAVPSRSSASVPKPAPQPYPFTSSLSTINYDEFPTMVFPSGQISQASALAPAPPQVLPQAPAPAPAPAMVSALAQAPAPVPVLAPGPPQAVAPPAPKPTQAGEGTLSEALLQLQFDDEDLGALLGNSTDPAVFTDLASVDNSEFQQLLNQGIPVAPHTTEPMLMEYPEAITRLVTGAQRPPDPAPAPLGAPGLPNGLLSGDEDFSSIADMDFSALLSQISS
row,IC50 [µM],Compound
1,0.134,COc1ccc(/C=C/C(=O)c2nnn(-c3ccc(Cl)cc3)c2C)cc1OC
2,0.055,COc1cc2ncnc(Nc3ccc(F)c(Cl)c3)c2cc1OCCCN1CCOCC1 [ZD1839]
